Calls of active or inactive are those of the source. The rule behind the calls is not given here.
Assays:
[1] = Plasma clearance in rat; type: ADME, organism-based
[2] = target: T1, Muscarinic acetylcholine receptor M4 (Homo sapiens) (UniProt P08173); test: (§1) Positive allosteric modulation of human M4 receptor expressed in CHO-K1 cells coexpressing Gqi5 assessed as potentiation of acetylcholine-mediated calcium mobilization incubated for 144 secs prior to acetylcholine addition by Fluo-4-AM staining; type: functional, cell-based
T1 sequence (whole entry): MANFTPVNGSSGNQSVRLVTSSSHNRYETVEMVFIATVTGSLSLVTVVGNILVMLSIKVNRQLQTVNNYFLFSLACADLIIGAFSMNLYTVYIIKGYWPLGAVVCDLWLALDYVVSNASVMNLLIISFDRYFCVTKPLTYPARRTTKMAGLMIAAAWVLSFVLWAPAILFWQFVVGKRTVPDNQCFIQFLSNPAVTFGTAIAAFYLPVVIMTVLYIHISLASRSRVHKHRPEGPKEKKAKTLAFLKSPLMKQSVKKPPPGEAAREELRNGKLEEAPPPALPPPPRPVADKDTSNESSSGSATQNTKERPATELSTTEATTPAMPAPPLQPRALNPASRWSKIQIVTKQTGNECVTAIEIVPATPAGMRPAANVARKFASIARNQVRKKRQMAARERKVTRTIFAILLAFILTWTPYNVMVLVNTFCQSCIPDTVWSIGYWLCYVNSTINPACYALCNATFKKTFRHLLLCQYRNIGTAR
How it was run: (§2)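 hM4 stably cotransfected with chimeric Gqi5 in CHO-K1 cells. Cells plated overnight at 37 °C, loaded with Fluo-4 AM for 45 min at 37 °C in HBSS/20 mM HEPES/2.5 mM probenecid. Compound pretreated 144 s (0.3% DMSO final), then EC20 ACh, then EC80 ACh 86 s later; kinetic fluorescence at 37 °C.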

[3] = target: T2, Muscarinic acetylcholine receptor M4 (Homo sapiens, UniProt P08173); test: as §1; type: functional, cell-based; how it was run: as §2
T2 sequence (P08173 whole entry): T1 sequence (whole entry)

[4] = target: T1, Muscarinic acetylcholine receptor M4 (Homo sapiens); test: Positive allosteric modulation of human M4 receptor expressed in CHO-K1 cells coexpressing Gqi5 assessed as potentiation of acetylcholine-mediated calcium mobilization incubated for 144 secs prior to acetylcholine addition by Fluo-4-AM staining relative to acetylcholine; type: functional, cell-based
How it was run: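 hM4-Gqi5 CHO-K1 cells, plated overnight, loaded with Fluo-4 AM (45 min, 37 °C). Compound (0.3% DMSO final) preincubated 144 s, then ACh EC20 added, and EC80 added 86 s later; 1 mM ACh wells for normalization. Calcium read at 37 °C, normalized to baseline and then to maximal ACh response. EC50 from four-parameter logistic fit; three independent determinations in triplicate.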

Compound	pEC50 [2]	EC50 [3] [µM]	%max [4] [%]	further results
Cc1cc(OCc2ccncc2)nc2sc(C(=O)NCc3cccc(F)c3F)c(N)c12				clearance [1]: > 100 mL/min/kg
COc1ccc(C)c2sc(NC(=O)c3cc(F)cc(F)c3)nc12	inactive			
Cc1nc2sc(C(=O)NCc3ccncc3)c(N)c2c(C)c1Cl				clearance [1]: > 100 mL/min/kg
COc1ccc(C)c2sc(NS(=O)(=O)c3ccc(F)cc3F)nc12	inactive			
COc1ccc(C)c2sc(NC(=O)c3cccnc3)nc12		2.34	37.6	
COc1ccc(C)c2sc(NC(=O)c3ccc(F)cc3)nc12	inactive			
COc1ccc(C)c2sc(NC(=O)NC3CCCC3)nc12		7.08	36.5	
COc1ccc(C)c2sc(NC(=O)CCc3ccccc3)nc12	inactive			
COc1ccc(C)c2sc(NC(=O)C3CCCC3)nc12		> 10	45	
COc1ccc(C)c2sc(NC(=O)C3=COCCO3)nc12		1.82	55.7	
COc1ccc(C)c2sc(NS(=O)(=O)c3ccc(C(F)(F)F)cc3)nc12	inactive			
COc1ccc(CNC(=O)c2sc3nc(C)cc(C)c3c2N)cc1				clearance [1]: > 100 mL/min/kg
COc1ccc(C)c2sc(C(=O)NC3CCCCC3)nc12	inactive			
COc1ccc(C)c2sc(NC(=O)C3CCCOC3)nc12 (configuration not stated)		> 10	44	
COc1ccc(C)c2sc(C(=O)NCc3ccncc3)nc12	inactive			
COc1ccc(C)c2sc(NC(=O)c3c(F)cccc3F)nc12	inactive			
COc1cccc2sc(NC(=O)c3ccncc3)nc12		2.82	36.5	
COc1ccc(C)c2sc(NC(=O)c3ccc(F)c(F)c3)nc12	inactive			
COc1ccc(C)c2sc(NC(=O)C3CCC3)nc12		> 10	52.2	
COc1ccc(C)c2sc(NC(=O)c3cnccn3)nc12		1.12	38.2	
COc1ccc(C)c2sc(NC(=O)C3CC3C)nc12 (configuration not stated)		> 10	66.5	
COc1ccc(C)c2sc(NC(=O)C3CC3)nc12		> 10	61.5	
COc1ccc(C)c2sc(C(=O)Nc3ccc(C)nc3)nc12	inactive			
COc1ccc(C)c2sc(NS(=O)(=O)c3ccc4occc4c3)nc12	inactive			
COc1ccc(C)c2sc(NS(=O)(=O)c3cccc(Cl)c3)nc12	inactive			
COc1ccc(C)c2sc(NC(=O)NC3CC3)nc12		> 10	39.3	
O=C(Nc1nc2cccnc2s1)c1cccnn1	inactive			
COc1ccc(C)c2sc(NC(=O)c3ccco3)nc12		1.35	51.8	
CCCC(=O)Nc1nc2c(OC)ccc(C)c2s1		> 10	52.5	
COc1ccc(C)c2sc(NC(=O)N3CCCCC3)nc12	inactive			

Continued, in another order:

pEC50 [2]	EC50 [3] [µM]	%max [4] [%]	Compound	further results
	> 10	43.7	COc1ccc(C)c2sc(NC(=O)C3CCCCC3)nc12	
inactive			COc1ccc(C)c2sc(NS(=O)(=O)c3cccc(C)c3)nc12	
	> 10	43.5	COc1ccc(C)c2sc(NC(=O)N3CCCC3)nc12	
inactive			COc1ccc(C)c2sc(NC(=O)NC3CCC3)nc12	
inactive			COc1ccc(C)c2sc(NC(=O)NCc3ccncc3)nc12	
inactive			O=C(Nc1nc2cccnc2s1)c1cnccn1	
inactive			COc1ccc(C)c2sc(NC(C)=O)nc12	
inactive			COc1ccc(C)c2sc(NC(=O)C3=C(C)OCCO3)nc12	
inactive			COc1ccc(C)c2sc(NC(=O)c3ccc(C)cc3)nc12	
	> 10	64.1	COc1ccc(C)c2sc(NC(=O)C3CCCCO3)nc12 (configuration not stated)	
inactive			O=C(Nc1nc2cccnc2s1)C1CCCC1	
inactive			COc1ccc(C)c2sc(NC(=O)c3ccccn3)nc12	
inactive			COc1ccc(C)c2sc(NC(=O)CC3CC3)nc12	
inactive			CCCCC1CC1C(=O)Nc1nc2c(OC)ccc(C)c2s1 (configuration not stated)	
inactive			COc1ccc(C)c2sc(NC(=O)Nc3ccncc3)nc12	
inactive			COc1ccc(C)c2sc(NS(=O)(=O)c3cc(C)ccn3)nc12	
	> 10	43.2	COCC(=O)Nc1nc2c(OC)ccc(C)c2s1	
inactive			COc1ccc(C)c2sc(NS(=O)(=O)c3cnn(C)c3)nc12	
inactive			COc1ccc(C)c2sc(NC(=O)c3ccc(F)cc3F)nc12	
inactive			COc1ccc(C)c2sc(NC(=O)CC(C)(C)C)nc12	
inactive			COc1ccc2nc(NC(=O)c3ccncc3)sc2n1	
	7.76	35.6	COc1ccc(C)c2sc(C(=O)NC3CC3)nc12	
inactive			O=C(Nc1nc2cccnc2s1)C1CCC1	
inactive			O=C(Nc1nc2ccccc2s1)C1CCCCO1 (configuration not stated)	

Reference: ChEMBL document CHEMBL2057082, “Discovery of N-(4-methoxy-7-methylbenzo[d]thiazol-2-yl)isonicatinamide, ML293, as a novel, selective and brain penetrant positive allosteric modulator of the muscarinic 4 (M4) receptor” (Bioorg Med Chem Lett, 2012)
